The source made the active and inactive calls. The calls are words filed in the database; no cut-off is given here.
What was measured:
[1] = target: T1, Scaffold protein ILK (Homo sapiens) (UniProt Q13418); assay: Inhibition of ILK in human PC3 cells assessed as decrease in phosphorylated ERK1/2 concentration by Western blot analysis; format: cell-based; conditions: PC-3
T1 sequence (whole entry): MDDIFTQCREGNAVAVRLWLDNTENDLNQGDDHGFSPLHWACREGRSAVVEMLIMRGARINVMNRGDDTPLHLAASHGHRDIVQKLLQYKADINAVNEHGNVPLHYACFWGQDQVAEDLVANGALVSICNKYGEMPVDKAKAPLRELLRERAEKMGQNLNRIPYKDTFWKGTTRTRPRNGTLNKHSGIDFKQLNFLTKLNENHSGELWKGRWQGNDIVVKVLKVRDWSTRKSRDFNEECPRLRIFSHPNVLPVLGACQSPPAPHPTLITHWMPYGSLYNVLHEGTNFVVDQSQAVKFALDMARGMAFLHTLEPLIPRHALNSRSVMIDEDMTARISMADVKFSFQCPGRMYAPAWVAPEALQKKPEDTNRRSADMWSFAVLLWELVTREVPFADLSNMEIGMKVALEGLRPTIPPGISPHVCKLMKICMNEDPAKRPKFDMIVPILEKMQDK
Procedure, shortened: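 PC-3 cells exposed to graded concentrations for 24 h in 5% FBS medium. Immunoblotting for phospho-Tyr397-FAK, ERK1/2, p38 and JNK. Lysis in 1% SDS buffer, primary antibody 1:1000 at 4°C for 2 h, ECL. Three independent experiments.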

[2] = target: T1, Scaffold protein ILK (Homo sapiens); assay: Inhibition of ILK in human PC3 cells expressing constitutively active ILK assessed as decrease in phosphorylated p38 concentration by Western blot analysis; format: cell-based; conditions: PC-3
Procedure, shortened: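 Stable PC-3 clones expressing GFP-CA-ILK (G418 250 μg/mL selection, GFP sorting) treated 24 h in 5% FBS medium. Phospho-ERK1/2 and phospho-p38 detected by immunoblot with ECL. Representative of three experiments.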

inhibition [1]: Dose-dependent effect | inhibition [2]: inactive
SMILES: CNC(=O)CCc1cc(-c2ccc(-c3ccc(C(F)(F)F)cc3)cc2)n(-c2ccc(N3CCNCC3)cc2)n1

Source: ChEMBL document CHEMBL1828498, “Identification and characterization of a novel integrin-linked kinase inhibitor” (J Med Chem, 2011)
